Hits are enriched below; roughly 1.7% of the tested compounds scored in any of these assays.
IDE cell inh: human IDE inhibitors in live cells, primary screen, fluorescence polarization, HEK cells, FAbetaB substrate. Insulin-degrading enzyme (Homo sapiens), P14735. FAbetaB cleavage. inhibition, % at 5.59 µM. actives 0.41% (n = 320,000). AID 434962, 2010;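 active means percent inhibition above the average of all tested compounds plus 3 SD, set per screening campaign, cut at about 16% in these data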;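 further: IDE supplied by intact live HEK cells; FP after avidin binding of uncleaved biotin substrate so inhibition keeps polarization high; 0% = DMSO wells and 100% = 60 µM reference IDE inhibitor Ii1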
TPT1 inh: Candida albicans TPT1 enzyme inhibitors, primary screen, biochemical, fluorescence polarization; recombinant caTPT1, FP RNA substrate dephosphorylation; inhibition, % at 5 µM; actives 0.81% (n = 300,000); AID 1962, 2009; tRNA 2'-phosphotransferase TPT1 (Candida albicans SC5314);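 active means inhibition above the mean of all tested compounds plus 3 SD, set per screening campaign, cut at about 24% in these data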;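 further: plate controls were DMSO alone for no effect and ferristatin control at 100 nM for full effect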
Rpn11 block: Rpn11 (PSMD14) deubiquitinase inhibitors, primary screen, biochemical, fluorescence polarization, uHTS | human 26S proteasome, Ub4-pepOG fluorescence polarization; 20S core pre-blocked with epoxomicin | calls only at 20 µM | actives 0.59% (n = 360,000);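 active means inhibition at 20 µM, scaled to each plate's controls, above about 33%, limit read from the data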
CSN inh: inhibitors of CSN-mediated cullin deneddylation, primary screen, biochemical, fluorescence polarization, uHTS | actives 0.38% (n = 360,000) | inhibition, % at 12.5 µM | COP9 signalosome complex subunit 5 (Homo sapiens), Q92905 | Purified CSN, SCF-Nedd8-OG deneddylation | AID 651999, 2013;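 active means pattern-corrected inhibition above about 35%, with an unprinted fluorescence ratio check between 0.5 and 1.5, limit read from the data, passing the limit was not always enough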;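 further: 0% = enzyme with substrate and 100% = substrate without enzyme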
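Assay system: Purified human Csn5 enzyme expressed in HEK293T cells | Amount: Enzyme 0.24 nM | Measured by: Fluorescence polarization readout | Medium: Tris/NaCl/DTT buffer, pH 7.5 | Compound dosing: One concentration, 12.5 µM, 0.25% DMSO | Times: 90 min incubation of compound, enzyme and substrate at room temperature | Control set: no-enzyme wells high, enzyme-with-substrate wells low | Read-out: % inhibition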
IDE cell activ: human IDE activators in live cells, primary screen, fluorescence polarization, HEK cells, FAbeta-B substrate; FAbeta-B cleavage; 0% vehicle, 100% cell-free pure enzyme wells; activation, % at 5.96 µM; actives 0.073% (n = 340,000); AID 493087, 2011;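 active means activation above the mean of all tested compounds plus 3 SD, set per screening campaign, cut at about 17% in these data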
HNF4A DNA FP: change in binding of human HNF4A to DNA, primary screen, biochemical, fluorescence polarization, FITC-DNA. Hepatocyte nuclear factor 4-alpha (Homo sapiens), P41235. 1 h. activity change, % at 10 µM. actives 0.3% (n = 360,000). AID 1224865, 2016; in the data active means activity change above about 30%, passing the limit was not always enough
Rpn11 inh conf: Rpn11 (PSMD14) deubiquitinase inhibitors, confirmation, biochemical, fluorescence polarization, single concentration; inhibition, % at 20 µM; actives 29% (n = 1,900); purified human 26S proteasome, Ub4-pepOG fluorescence polarization; proteasome pretreated with epoxomicin; shares compounds with Rpn11 block
MMP-2 counter: MMP-2 enzyme inhibition, confirmation, counter-screen for RPN11 inhibitor project, biochemical, fluorescence, single concentration | shares compounds with Rpn11 block | recombinant MMP-2, FRET peptide cleavage fluorescence | inhibition, % at 20 µM | actives 4% (n = 1,900);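 further: human MMP-2 activated beforehand with APMA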
Thrombin inh: bovine thrombin protease inhibition, confirmation, counter-screen for Rpn11 inhibitor project, biochemical, fluorescence polarization, single concentration | inhibition, % at 20 µM | AID 602333, 2012 | shares compounds with Rpn11 block | actives 13% (n = 1,900) | bovine thrombin cleavage of Ub4-pepOG;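 active means mean inhibition at least 40% at 20 µM, or signal 3 deviations below plate average, so some actives read negative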;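 further: plate controls were thrombin with DMSO for no effect and buffer wells lacking thrombin for full effect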
* marks the source's active call; other numbers are inactive results; i = inactive; · = not tested or not shown; + = active, no number. Unless noted, no stated cut-off is given here; in the data, active means inhibition above about 40%; inactive means the rest.

SMILES	IDE cell inh	TPT1 inh	Rpn11 block	CSN inh	IDE cell activ	HNF4A DNA FP	Rpn11 inh conf	MMP-2 counter	Thrombin inh
Cn1cc(C(=O)C(=O)NCCc2ccccc2)c2ccccc21	·	·	i	-1	2	-3	·	·	·
O=C(N/N=C/c1ccncc1)c1ccc(NC(=O)c2ccc(Cl)cc2)cc1	-2	1	+	12	-7	6	17	-6	2
COc1ccc(/C=C(\C#N)c2nc3ccccc3[nH]2)cc1O	·	·	i	3	-5	3	·	·	·
O=C(Nc1ccccc1C(=O)Nc1nnc(C(F)(F)F)s1)c1ccccc1	0	2	+	-3	3	-12	5	1	-6
COc1ccc(N2CCN(C(=O)c3ccc(N(C)S(=O)(=O)c4ccc(C)cc4)cc3)CC2)cc1	11	-3	i	-7	-1	4	·	·	·
CN(Cc1ccc(OC(F)F)cc1)C(=O)c1ccccc1Sc1ccccc1C#N	2	1	i	1	5	-1	·	·	·
Cc1ccc(S(=O)(=O)N2CCC(C(=O)NC3CCCC3)CC2)cc1Cl	-1	1	i	-3	4	-2	·	·	·
CCCCc1cc(=O)oc2cc(C)cc(OCC(=O)Nc3cccnc3)c12	4	0	+	20	-4	-9	18	-10	-9
Cc1ccccc1-n1cc(C(=O)c2cc(Cl)ccc2O)cc(C#N)c1=O	4	10	i	-7	-7	1	·	·	·
O=C(/C=C\Nc1ccc2c(c1)OCO2)c1cccs1	6	10	i	2	-4	6	·	·	·
OCC#Cc1cnc2ccccc2c1	0	1	i	-5	4	-1	·	·	·
CC1Cc2ccccc2N1C(=O)c1ccc(N2CCCCC2)c([N+](=O)[O-])c1 (configuration not stated)	2	-2	+	1	3	-2	-3	-3	-1
Cc1onc(-c2c(F)cccc2Cl)c1C(=O)OCC(=O)c1c[nH]c2ccccc12	0	2	+	0	-6	3	20	-28	-11
C#CCOCCOCCOCCNc1nc(N2CCN(C(=O)[C@H](CCC(=O)O)n3cc(C(N)[C@H](C)CC)nn3)CC2)nc(N2CCN(C(=O)[C@H](Cc3cc4ccccc4[nH]3)n3cc(C(N)[C@H](C)CC)nn3)CC2)n1 (some centres not stated)	6	0	·	·	·	·	·	·	·
N#Cc1cccc(NC(=O)CSc2sc3c(O)cc(=O)[nH]c3c2C#N)c1	2	0	+	11	1	-27	-4	-22	-17
CCCc1noc(-c2ccc(-c3ccccc3)cc2)n1	6	-7	+	2	1	-35	-1	-9	-11
CN1/C(=C\C(=S)NC(=O)c2ccccc2Cl)C(C)(C)c2ccccc21	3	14	+	22	2	68*	11	42*	-6
N#C/C(=C\c1cn(CCOc2ccccc2)c2ccccc12)C(=O)NCc1ccco1	2	-3	+	-2	3	6	8	-44	-16

Screens from PubChem BioAssay.
